Details in all cases: in vivo; call rule not given here
A short description of data set [1]: Drug level in iv dosed dog kidney by gamma-scintillation counting analysis. Type of data set: ADME, organism-based, Canis lupus familiaris. The method, boiled down:
(§1)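 Carbon-11-labeled hydantoin, 1–59 mCi of final product, dissolved in 1–1.5% aqueous NaOH and given iv to dogs. Distribution imaged serially for up to 2 hr or more with a scintillation camera fitted with a pinhole collimator (1-cm hyperbolic aperture), with whole-body scintiphotos at about 5 and 30 min. Readout is qualitative to semiquantitative; no coincidence imaging.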

Data set [2] can be described thus: Drug level in iv dosed dog lung by gamma-scintillation counting analysis. Type of data set: ADME, organism-based, Canis lupus familiaris. Summed up:
as §1

Data set [3] in a line: Drug excretion in iv dosed dog urine by gamma-scintillation counting analysis. Type of data set: ADME, organism-based, Canis lupus familiaris. The method, boiled down: as §1
Data set [4] relates to Liver. The data set can be described thus: Drug level in iv dosed dog liver by gamma-scintillation counting analysis. Type of data set: ADME, organism-based, Canis lupus familiaris. The method, boiled down:
as §1

Data set [5] deals with Canis familiaris. Kind of data set: Drug level in iv dosed dog by gamma-scintillation counting analysis. Type of data set: ADME, organism-based, Canis lupus familiaris. Summed up: as §1
Data set [6] is described as follows: Drug excretion in iv dosed dog bile after 5 to 30 mins by gamma-scintillation counting analysis. The data set is classed as ADME, organism-based, Canis lupus familiaris. The method, boiled down: as §1
The test system of data set [7] is Brain. The data set can be described thus: Drug level in iv dosed dog brain after 5 to 30 mins by gamma-scintillation counting analysis. The data set is classed as ADME, organism-based, Canis lupus familiaris. Summed up: as §1
Data set [8] can be described thus: Drug level in iv dosed dog vein by gamma-scintillation counting analysis. The data set is classed as ADME, organism-based, Canis lupus familiaris. Summed up:
as §1

The nature of data set [9]: Drug level in iv dosed dog mesenteric fat after 40 mins by gamma-scintillation counting analysis. The data set is classed as ADME, organism-based, Canis lupus familiaris. Summed up:
(§2)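 Dogs received the 11C-labeled hydantoin iv in 1–1.5% aqueous NaOH. Organs and tissues were taken at necropsy 40 min after dosing and placed at fixed geometrical positions in front of a thallium-activated NaI scintillation detector. Detected scintillation events gave quantitative estimates of tissue activity.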

Data set [10] can be described thus: Drug level in iv dosed dog pancreas after 40 mins by gamma-scintillation counting analysis. Type of data set: ADME, organism-based, Canis lupus familiaris. The method, boiled down: as §2
Data set [11] is described as follows: Drug level in iv dosed dog kidney after 40 mins by gamma-scintillation counting analysis. The data set is classed as ADME, organism-based, Canis lupus familiaris. The method, boiled down:
as §2

Data set [12] in a line: Drug level in iv dosed dog skeletal muscle after 40 mins by gamma-scintillation counting analysis. Type of data set: ADME, organism-based, Canis lupus familiaris, Muscle tissue. The method, boiled down: as §2
Data set [13] can be described thus: Drug excretion in iv dosed dog bile by gamma-scintillation counting analysis. The data set is classed as ADME, organism-based, Canis lupus familiaris. The method, boiled down:
as §1

Data set [14] relates to Brain. The data set can be described thus: Drug level in iv dosed dog brain by gamma-scintillation counting analysis. Type of data set: ADME, organism-based, Canis lupus familiaris. Summed up:
as §1

Data set [15] can be described thus: Drug level in iv dosed dog cerebrospinal fluid after 40 mins by gamma-scintillation counting analysis. The data set is classed as ADME, organism-based, Canis lupus familiaris. The method, boiled down:
as §2

Data set [16] can be described thus: Drug level in iv dosed dog omentum after 40 mins by gamma-scintillation counting analysis. The data set is classed as ADME, organism-based, Canis lupus familiaris. The method, boiled down:
as §2

Data set [17] is described as follows: Drug level in iv dosed dog lung after 40 mins by gamma-scintillation counting analysis. The data set is classed as ADME, organism-based, Canis lupus familiaris. Summed up: as §2
Data set [18] in a line: Drug level in iv dosed dog blood after 40 mins by gamma-scintillation counting analysis. The data set is classed as ADME, organism-based, Canis lupus familiaris. Summed up: as §2
For data set [19], the system named is Brain. The data set can be described thus: Drug level in iv dosed dog brain after 40 mins by gamma-scintillation counting analysis. Type of data set: ADME, organism-based, Canis lupus familiaris. The method, boiled down: as §2
Data set [20] concerns Liver. The data set can be described thus: Drug level in iv dosed dog liver after 40 mins by gamma-scintillation counting analysis. The data set is classed as ADME, organism-based, Canis lupus familiaris. The method, boiled down: as §2
The nature of data set [21]: Drug level in iv dosed dog heart after 40 mins by gamma-scintillation counting analysis. Type of data set: ADME, organism-based, Canis lupus familiaris. Summed up:
as §2

Data set [22] is described as follows: Drug level in iv dosed dog stomach after 40 mins by gamma-scintillation counting analysis. Type of data set: ADME, organism-based, Canis lupus familiaris. Summed up: as §2
The nature of data set [23]: Drug excretion in iv dosed dog urine after 1 hr by gamma-scintillation counting analysis. Type of data set: ADME, organism-based, Canis lupus familiaris.
Data set [24] deals with Nucleic Acid. Kind of data set: Ratio of drug level in iv dosed dog spleen to temporal muscle after 80 mins by gamma-scintillation counting analysis. Type of data set: ADME, organism-based, Canis lupus familiaris. The method, boiled down:
(§3)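 Dogs were dosed iv with 11C-labeled hydantoin. Tissues and fluids were collected at necropsy 73 or 80 min post-dose and counted at fixed geometry in front of a thallium-activated NaI scintillation detector. Values are cpm/g of tissue divided by cpm/g of temporal muscle.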

Data set [25] has as its system Nucleic Acid. The data set can be described thus: Ratio of drug level in iv dosed dog kidney to temporal muscle after 80 mins by gamma-scintillation counting analysis. Type of data set: ADME, organism-based, Canis lupus familiaris. Summed up:
as §3

For data set [26], the system named is Nucleic Acid. The data set can be described thus: Ratio of drug level in iv dosed dog washed heart to temporal muscle after 80 mins by gamma-scintillation counting analysis. The data set is classed as ADME, organism-based, Canis lupus familiaris. The method, boiled down: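 Dogs received the [11C]-labeled hydantoin intravenously. At necropsy 80 min post-injection, the heart was washed and collected with temporal muscle. Each sample was placed at a fixed position before a thallium-activated NaI scintillation detector. The ratio is cpm/g tissue over cpm/g temporal muscle.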

For data set [27], the system named is Nucleic Acid. The data set can be described thus: Ratio of drug level in iv dosed dog blood to temporal muscle after 80 mins by gamma-scintillation counting analysis. Type of data set: ADME, organism-based, Canis lupus familiaris. Summed up: as §3
Data set [28] concerns Nucleic Acid. The data set can be described thus: Ratio of drug level in iv dosed dog lung to temporal muscle after 80 mins by gamma-scintillation counting analysis. The data set is classed as ADME, organism-based, Canis lupus familiaris. Summed up:
as §3

Data set [29] concerns Nucleic Acid. Kind of data set: Ratio of drug level in iv dosed dog brain to temporal muscle after 80 mins by gamma-scintillation counting analysis. Type of data set: ADME, organism-based, Canis lupus familiaris. Summed up:
as §3

Data set [30] deals with Canis familiaris. The data set can be described thus: Drug level in iv dosed dog after 5 to 30 mins by gamma-scintillation counting analysis. The data set is classed as ADME, organism-based, Canis lupus familiaris. The method, boiled down:
as §1

The subject of data set [31] is Nucleic Acid. Kind of data set: Ratio of drug level in iv dosed dog liver to temporal muscle after 80 mins by gamma-scintillation counting analysis. The data set is classed as ADME, organism-based, Canis lupus familiaris. Summed up:
as §3

Data set [32] has as its system Nucleic Acid. The data set can be described thus: Ratio of drug level in iv dosed dog pancreas to temporal muscle after 80 mins by gamma-scintillation counting analysis. The data set is classed as ADME, organism-based, Canis lupus familiaris. The method, boiled down:
as §3

The test system of data set [33] is Nucleic Acid. Kind of data set: Ratio of drug level in iv dosed dog stomach to temporal muscle after 80 mins by gamma-scintillation counting analysis. The data set is classed as ADME, organism-based, Canis lupus familiaris. Summed up: as §3
The test system of data set [34] is Nucleic Acid. Kind of data set: Ratio of drug level in iv dosed dog mesenteric fat to temporal muscle after 80 mins by gamma-scintillation counting analysis. The data set is classed as ADME, organism-based, Canis lupus familiaris. Summed up: as §3
The test system of data set [35] is Nucleic Acid. Kind of data set: Ratio of drug level in iv dosed dog bile to temporal muscle after 80 mins by gamma-scintillation counting analysis. Type of data set: ADME, organism-based, Canis lupus familiaris. The method, boiled down: as §3

Each structure is given as a SMILES string.

Take `CSCCC1NC(=O)N[11C]1=O` (stereo unspecified): the Drug uptake result (in data set [1]; in data set [2]; in the data set on Liver [4]; in the data set on Canis familiaris [5]) was “Active” in each case. Further, the Drug excretion result in data set [3] is “metabolite_detected”.
As for `CCC1(CC)NC(=O)N[11C]1=O`, the Drug uptake entry in [1] is reported as “Active”; in data set [2], “Active”; in the data set with Brain [7], “Not Active”; in the data set on Liver [4] it was “Active”; in the data set on Canis familiaris [5], “Active”. In addition, the Drug excretion entry in [3] was “metabolite_detected”; in data set [6] it was “metabolite_notdetected”.
For `CCCC1(CCC)NC(=O)N[11C]1=O`, the Drug uptake result is reported as “Active” in data set [1]; “Active” in data set [2]; “Not Active” in the data set with Brain [7]; “Active” in the data set with Liver [4]; “Active” in the data set on Canis familiaris [5]. Moreover, the Drug excretion entry in data set [3] is given as “metabolite_detected”; in data set [6], “metabolite_notdetected”.
Take `CC(C)CC1(CC(C)C)NC(=O)N[11C]1=O`: the Drug uptake entry in data set [1] was “Active”; in [2] it was “Active”; with Brain [7] it was “Not Active”; in the data set on Liver [4] it was “Active”; with Canis familiaris [5], “Active”. Also, the results for the Drug excretion entry in data set [3] and in [6] were “metabolite_detected” and “metabolite_notdetected”, respectively.
`CC1(CCC(=O)O)NC(=O)N[11C]1=O` (stereo unspecified): the Drug uptake result is listed as “Active” in data set [8]; “Active” in data set [1]; “Active” in data set [2]; “Not Active” in the data set with Brain [7]; “Active” in the data set on Liver [4]; “Active” in the data set on Canis familiaris [5]. The Drug excretion result is “metabolite_detected” in data set [3] and “metabolite_notdetected” in data set [6].
Consider `O=C1N[11C](=O)C(c2ccccc2)(c2ccccc2)N1`, for which the Drug uptake result (in data set [9]; in data set [10]; in data set [11]; in [1]; in [12]; in the data set with Brain [14]) was “Active” in each case. In addition, the Drug uptake result (in data set [15]; in data set [16]; in data set [17]; in data set [18]; with Brain [19]; in the data set on Liver [20]) was “Active” in each case. Moreover, the Drug uptake entry in data set [21] and in data set [22] was “Active” in each case. In addition, the Drug excretion entry in data set [13] and in data set [3] was “metabolite_detected” in each case.
As for `O=C1N[11C](=O)C(c2ccc(Cl)cc2)(c2ccc(Cl)cc2)N1`, the Drug uptake entry (in data set [1]; in the data set on Brain [14]) was “Active” throughout. For the same compound, the Drug excretion result in data set [13] and in data set [3] was “metabolite_detected” in each case.
On to `O=C1N[11C](=O)C(c2ccccc2)N1c1ccccc1` (stereo unspecified), for which the Drug uptake entry (in [1]; with Brain [14]) was “Active” each time. Besides, the Drug excretion result in [13] and in data set [3] was “metabolite_detected” throughout.
As for `O=C1NC(c2ccccc2)[11C](=O)N1` (stereo unspecified), the Drug excretion entry in data set [23] is given as “metabolite_detected”. The Ratio with Nucleic Acid [24] worked out at 0.81; in the data set on Nucleic Acid [25], 1.91; in the data set on Nucleic Acid [26] it was 0.71; in the data set with Nucleic Acid [27] it was 0.93; in the data set on Nucleic Acid [28], 1.05; in the data set on Nucleic Acid [29] it was 0.73. The Ratio is recorded as 2.25 in the data set with Nucleic Acid [31]; 0.63 in the data set on Nucleic Acid [32]; 0.76 in the data set on Nucleic Acid [33]; 0.25 in the data set on Nucleic Acid [34]; 0.83 with Nucleic Acid [35]. For the same compound, in the data set with Canis familiaris [30], the Drug uptake entry was “Active”.

The record behind these values is ChEMBL document CHEMBL3272253, “Relationship of molecular structure to in vivo scintigraphic distribution patterns of carbon-11 labeled compounds. 3. (11C)Hydantoins” (J Med Chem, 1976).
